# From PubChem BioAssay
# FAK blocker – blocks human focal adhesion kinase activity | Q05397 | 0.84% of 97,000 active | inhibition, %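 (tested at 7 µM)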 | AID 727 | biochemical FAK kinase activity assay; in the data active = inhibition above about 19%
# PTK2B oligo ant – Pyk2 (human) oligomerization antagonism; Q14289; Q293 cells, Pyk2 FERM NanoBiT luminescence; active compounds read low; z-score (the deposit names both 25 µM and 10 µM); 0.83% of 99,000 active; AID 1347419;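 active = Z-score of -3 or lower, scaled per plate to the spread of control and sample wells; inactive = z-score above -3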;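 note: negative z-score means lost luminescence so less FERM oligomerization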
# Rev-RRE block – inhibitors of HIV-1 Rev-RRE RNA interaction. P05866. Rev peptide-RRE RNA binding, FRET. inhibition, % at 8 µM. 0.79% of 97,000 active. AID 704;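 active = inhibition above the screen-wide mean plus 3 SD, cut at about 35% in these data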
# Target sequence (P05866 whole entry, looked up): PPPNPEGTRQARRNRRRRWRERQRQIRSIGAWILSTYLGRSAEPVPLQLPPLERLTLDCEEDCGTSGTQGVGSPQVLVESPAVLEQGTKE
#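 Probe or stimulus: fluorescein-Rev peptide as binding partner; assay system: Cy5-tagged RRE RNA duplex with fluorescein-tagged Rev peptide; timing: 5 min compound–RNA preincubation, then 15 min with peptide, 25 °C; medium: HEPES pH 7.5 buffer with KCl, MgCl2, NaCl and EDTA; signal: fluorescein-to-Cy5 FRET, 480 nm excitation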
# Cav32 inh – blocks human Cav3.2 T-type calcium channel; O95180; 4% of 100,000 active; Cav3.2-expressing cells, Fluo-4 calcium fluorescence FDSS; active compounds read low; B-score at 10 µM;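 active = single-dose well whose peak fluorescence ratio is a statistical outlier from its plate by either plate-standardised score or position-corrected B-score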
# Plk1 PBD FP – blocks phosphopeptide binding to human Plk1 polo box domain; P53350; Plk1 PBD phosphopeptide binding, fluorescence polarization; inhibition, %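 (tested at about 20 µM)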; 0.13% of 97,000 active; AID 693; in the data active = inhibition above about 34%, passing the limit was not always enough
# PLK1 kinase inh – blocks human PLK1 kinase activity. inhibition, % at 10 µM. P53350. recombinant PLK1 kinase, TR-FRET peptide phosphorylation. 0.53% of 97,000 active;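 active = inhibition of 50% or more in the single-concentration screen; inactive = inhibition below 50%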
# Hits are given with their value; – = inactive; · = no result given; [ ] = dose if it differs, or a comment. Compounds with a hit are over-represented: about 5.8% of the library has one in this group of screens.
SMILES,FAK blocker,PTK2B oligo ant,Rev-RRE block,Cav32 inh,Plk1 PBD FP,PLK1 kinase inh
COC(=O)C1=C(CCc2ccccc2)NC(=O)NC1c1ccc(Cl)cc1 (stereo unspecified),·,·,·,–,·,·
COc1cc(/C=N/c2oc(-c3ccccc3)cc2C#N)ccc1O,–,–,39.8,–,–,–
CCC(C)(C(=O)NC1CCCCC1)N(Cc1ccco1)C(=O)Cc1cccs1 (stereo unspecified),–,–,–,-4.7,–,–
COC(=O)COc1ccc2c(-c3ccc(OC)cc3)cc(=O)oc2c1,–,–,–,–,–,–
Cc1ccc(C(=O)C(OC(=O)CN2C(=O)c3ccccc3C2=O)c2ccccc2)cc1C (stereo unspecified),–,–,–,-5.08,–,–
Cc1nn(-c2nc3ccccc3[nH]2)c(N)c1-c1ccccc1,–,–,–,–,–,–
CC1CC(c2ccccc2)n2nc(NC(=O)c3ccco3)nc2N1 (stereo unspecified),–,–,–,–,–,–
C=CCn1c(/N=C/c2ccc(N(C)C)cc2)nc2ccccc21,–,–,50,–,–,–
Clc1cc(Sc2ccc(Br)cc2)nnc1-c1ccccc1,–,–,–,-5.3,–,–
CCCn1c(N)c(C(=O)CSc2nnc(Cc3ccccc3)o2)c(=O)n(C)c1=O,–,–,–,-7.8,–,–
CCOC(=O)C1=C(O)/C(=C/c2ccc(-c3ccccc3C(=O)O)o2)SC1=Nc1ccc(OC)cc1,–,–,89[fluorescence artefact?],–,–,–
OCCOCCn1c(C(CO)Nc2nc(-c3ccc(F)cc3)cs2)nc2ccccc21 (stereo unspecified),·,·,·,–,·,·
Cc1cc(C)nc(N2CCC(C(=O)Nc3cccc(C(F)(F)F)c3)CC2)n1,–,–,–,-4.25,–,–
COc1ccccc1N1CCN(c2cc(=O)n(Cc3ccc(F)cc3)c(=O)[nH]2)CC1,–,·,–,-6.1,–,–
COc1ccc(S(=O)(=O)NCCSCc2ccco2)cc1C,–,–,–,–,–,–
Cc1cccc(-c2nnc(SCc3nc4ccccc4[nH]3)n2Cc2ccco2)c1,–,–,–,-4.8,–,–
CC(C)C(=O)NC(=S)Nc1ccc(S(=O)(=O)N(C)Cc2ccccc2)cc1,–,–,–,-5.74,–,–
Cc1cc(C(=O)CN2C(=O)NC3(CCCc4ccccc43)C2=O)c(C)n1Cc1ccccc1 (stereo unspecified),–,–,–,-4.4,–,–
CC(C)(C)NS(=O)(=O)c1ccc(CCC(=O)Nc2cc(Cl)ccc2Oc2ccccc2)cc1,–,–,–,-5.31,–,–
COc1ccccc1NC(=O)C1=C(C)Nc2nc(-c3ccccc3)nn2C1c1ccccn1 (stereo unspecified),–,–,–,-7.6,–,–
Cc1ccc(S(=O)(=O)N2CCSC2)cc1C,–,–,–,–,–,–
Cc1cccc(C)c1N1C(=O)c2ccccc2C1=O,–,–,–,–,–,–
CCSc1nnc(NC(=O)CSc2nccn2-c2cccc(C)c2C)s1,–,·,–,-7.08,–,–
CC(C(=O)NCc1ccco1)n1cc(C(=O)c2ccco2)c2ccccc21 (stereo unspecified),–,–,–,–,–,–
CCC1=NN2C(=N)/C(=C\c3ccc(SCc4ccco4)o3)C(=O)N=C2S1,–,–,36,–,–,–
SMILES,FAK blocker,PTK2B oligo ant,Rev-RRE block,Cav32 inh,Plk1 PBD FP,PLK1 kinase inh
NNC(=O)Cn1c(SCc2ccccc2)nc2ccccc21,–,–,–,–,–,–
COc1ccccc1OCC(=O)N(Cc1nc(-c2ccc(Cl)cc2)no1)C(C)C,–,·,–,-5.02,–,–
COc1cc(/C=C(/C#N)C(=O)NCCc2c[nH]c3ccccc23)ccc1OCc1ccccc1F,–,–,–,–,–,–
Cc1ccc(NC(=O)CSc2nccn2Cc2ccccc2)cc1C,–,–,–,-7.96,–,–
CN1/C(=C\C(=O)CN2C(=O)NC3(CCCCCC3)C2=O)C(C)(C)c2ccccc21,–,–,–,-4.2,–,–
CCCCCn1c(SCc2ccncc2)nc2cc(C(=O)NCc3ccco3)ccc2c1=O,–,–,–,-4.2,–,–
C=CCC1(O)CC(c2ccco2)NC(c2ccco2)C1CCC (stereo unspecified),–,–,–,–,–,–
CCc1sc(N(C(=O)Cc2ccccc2)c2ccccc2)nc1-c1ccccc1,–,–,–,–,–,–
Nc1nc(-c2ccccc2)cn1N,–,–,–,–,–,–
COc1ccc(NC(=O)CNS(=O)(=O)c2cccc3nonc23)c(OC)c1,·,–,·,·,·,·
Cc1noc(C)c1S(=O)(=O)N(CC(=O)N1CCCCCC1)c1ccc(C(C)C)cc1,–,·,–,-4.1,–,–
Nc1ccc(-c2ccc(N)cc2C(F)(F)F)c(C(F)(F)F)c1,–,-3.1,–,·,–,–
COc1cc(C2NC(=O)NC(C)=C2C(=O)OC(C)C)ccc1OC(=O)c1ccco1 (stereo unspecified),–,–,–,–,–,–
COc1ccc(S(=O)(=O)N2CCN(c3ccc(C)cc3C)CC2)cc1OC,–,·,–,-6.02,–,–
C[C@@H](C(=O)Nc1ccc2ccccc2c1)[C@@H]1C[C@@]1(C)[C@@H](NC(=O)c1ccccc1)c1ccccc1,·,·,·,-3.92,·,·
Cc1[nH]nc2c1C(CCc1ccccc1)C(C#N)=C(N)O2 (stereo unspecified),·,–,·,–,·,·
CCOc1ccc(-c2[nH]ncc2Oc2ccccc2OC)c(O)c1,–,-3.02,–,–,–,–
Cn1c(=O)n(Cc2ccc(F)cc2)c(=O)c2c1nc1n2CCCN1C1CCCCC1,–,–,–,-4.85,–,–
CCO[C@@H]1OC(C(=O)O)=C[C@H](c2ccc(Br)cc2)[C@H]1CCCO,·,·,·,–,·,·
Nc1c(S(=O)(=O)c2ccccc2)c2nc3ccccc3nc2n1Cc1ccco1,–,–,43,–,–,–
COc1ccc(CSc2nnnn2Cc2ccccc2)cc1OC,·,–,·,–,·,·
CCN(CC)c1ccc2cc(C=O)c(=O)oc2c1,–,–,140.0[fluorescence artefact?],-9.02,–,–
Cc1c(O)ccc(/C(Cc2ccc3ccccc3n2)=N\O)c1O,–,–,–,-4.79,–,–
CCNC(=O)NC(=O)CSc1ccccc1F,·,–,·,·,·,·
Cn1c(NCc2cccc(Br)c2)nc2ccccc21,–,–,–,–,–,–
Cc1cc(C)cc(NC(=O)NC2CCN(CC(=O)Nc3c(C)cc(C)cc3C)CC2)c1,–,·,–,·,–,–
COc1ccc(C(=O)CN2C(=O)NC(C)(c3ccccc3)C2=O)cc1OC (stereo unspecified),–,–,–,–,–,–
COc1ccc(S(=O)(=O)N2CCCC(C(=O)NCc3ccncc3)C2)cc1 (stereo unspecified),–,–,–,·,–,–
CCOC(=O)CN(C(=O)CSc1nnc(Cc2ccccc2)n1-c1ccc(C)cc1)c1ccccc1,–,–,–,-8.43,–,–
COc1ccc(CNC(=O)c2cnn3c(C(F)F)cc(C)nc23)cc1OC,·,·,·,–,·,·
